High-throughput results: PubChem, The Scripps Research Institute Molecular Screening Center
M4 antag = blocks acetylcholine activation of human M4 receptor; 360,000 compounds, 0.73% hits; AID 624125; P08173; CHO-hM4 cells, ACh EC80, Fluo-8 calcium fluorescence; inhibition, % at 3 µM;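 active means inhibition above its plate's cutoff, the mean inhibition of sample wells plus 3 SD, cut at about 27% in these data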
M5 PAM = CHRM5 positive allosteric modulation; 360,000 compounds, 0.3% hits; activation, % at 3 µM; CHO-K1 hM5, Fluo-8 calcium, ACh EC20 PAM; 0% = ACh EC20, 100% = ACh EC100; P08912;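 active means activation above the run cutoff, the mean activation of all test compounds plus 3 SD, cut at about 18% in these data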
Target sequence (P08912 whole entry, looked up): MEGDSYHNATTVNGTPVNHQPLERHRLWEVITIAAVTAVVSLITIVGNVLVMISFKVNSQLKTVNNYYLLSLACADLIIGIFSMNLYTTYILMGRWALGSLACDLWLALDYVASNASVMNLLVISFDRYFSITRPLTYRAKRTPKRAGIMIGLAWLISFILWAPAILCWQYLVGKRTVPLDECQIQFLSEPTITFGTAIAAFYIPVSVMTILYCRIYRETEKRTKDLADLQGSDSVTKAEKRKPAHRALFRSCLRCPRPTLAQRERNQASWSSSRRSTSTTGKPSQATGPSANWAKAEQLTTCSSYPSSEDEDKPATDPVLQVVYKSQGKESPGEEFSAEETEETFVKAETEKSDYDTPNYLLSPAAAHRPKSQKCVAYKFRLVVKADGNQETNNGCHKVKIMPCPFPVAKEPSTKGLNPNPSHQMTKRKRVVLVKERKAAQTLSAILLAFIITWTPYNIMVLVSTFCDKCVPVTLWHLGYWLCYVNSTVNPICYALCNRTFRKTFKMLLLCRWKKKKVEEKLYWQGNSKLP
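system = human M5 receptor in CHO-K1 cells | reagent = EC20 acetylcholine as agonist stimulus | compound dosing = single-point, 3 µM nominal | incubation = Fluo-8 loading 80 min at 37 °C plus 30 min room temperature | detection = Fluo-8 calcium dye fluorescence, kinetic read | benchmarks = low control EC20 acetylcholine (0%), high control EC100 acetylcholine (100%)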
M5 antag = CHRM5 antagonism in calcium assay; CHO-hM5 cells, Fluo-8 calcium fluorescence, ACh EC80; inhibition, % at 3 µM; P08912; 360,000 compounds, 0.59% hits; AID 624040;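 active means inhibition above a per-plate cutoff, the mean of that plate's test compounds plus 3 SD, cut at about 27% in these data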
M4 ag = CHRM4 agonism in calcium assay. P08173. CHO-K1 hM4/Gqi5, Fluo-8 calcium fluorescence; vehicle 0%, full acetylcholine response 100%. activation, % at 3 µM. 360,000 compounds, 0.14% hits;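 active means activation above the run mean over all test wells plus 3 SD, cut at about 32% in these data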;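 further: peak over basal fluorescence ratio per well then scaled between controls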
CHRM4 PAM = positive allosteric modulators of human muscarinic M4 receptor; CHO-K1 hM4/Gqi5, Fluo-8 calcium fluorescence, ACh EC20; 0% = ACh EC20, 100% = maximal ACh; 360,000 compounds, 0.4% hits; activation, % at 3 µM; P08173;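 active means activation above its plate's cutoff, the mean activation of sample wells plus 3 SD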
M5 ag = agonists of human muscarinic M5 receptor (CHRM5). activation, % at 3 µM. P08912. CHO-K1 hM5 cells, Fluo-8 calcium fluorescence; 0% DMSO wells, 100% maximal acetylcholine response. AID 624037. 360,000 compounds, 0.19% hits;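 active means activation above the run's mean over test compounds plus 3 SD, cut at about 23% in these data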;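 further: signal is peak over basal fluorescence ratio across the kinetic read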
Hits are given with their value; i = inactive; ! = not active in a repeat. Hits are enriched below; roughly 1.9% of the tested compounds scored in any of these assays.

SMILES	M4 antag	M5 PAM	M5 antag	M4 ag	CHRM4 PAM	M5 ag
CC(C)n1c(C(F)(F)F)nc2cc(C(=O)N3CCCCC3)ccc21	30.0	i	i	i	i	i
Oc1ccc(/C=N/N2CCN(C3c4ccccc4-c4ccccc43)CC2)c(O)c1	i	i	i	i	i	i
C[C@H](CO)N1C[C@H](C)[C@@H](CN(C)C(=O)NC2CCCCC2)Oc2c(NS(=O)(=O)c3ccc(F)cc3)cccc2C1=O	i	i	i	i	i	i
Cn1c(=O)n(Cc2ccccc2Cl)c2ccccc21	i	i	43	i	i	i
CCN(CC)CCC#CC1(O)c2ccccc2-c2ccccc21	73	i	87	i	i	i
CC(=O)Nc1ccc(C(=O)NC2CCSc3ccccc32)cc1 (stereo unspecified)	i	i	i	i	i	i
N#CC(C#N)=C1C=CC=CN1/C(=C\c1ccco1)C(=O)c1ccccc1	30	i	i	i	i	i
CN(C)CCOC(c1ccccc1)c1ccccc1	32!	i	35	i	i	i
CN(C)CCOC(c1ccccc1)c1ccccc1 (tested in a mixture with another compound)	37	i	53	i	i	i
CC1Cc2ccccc2N1C(=O)c1cc2cccnc2n(C)c1=O (stereo unspecified)	i	i	i	i	i	i
COc1ccc(/C=N/Nc2nonc2N)cc1	i	i	i	i	i	i
Cc1onc(-c2c(F)cccc2Cl)c1C(=O)Nc1cc(S(=O)(=O)N2CCCCC2)ccc1O	27	i	i	i	i	i
CC1(C)CC(=O)C(=Cc2cn(CCC#N)nc2-c2ccc(Cl)cc2)C(=O)C1	i	i	i	i	19.8	i
CC(CNC(=O)c1cc(COc2ccc3ncccc3c2)on1)c1ccccc1 (stereo unspecified)	i	i	30	i	i	i
CCOC(=O)C=C1CCN(c2ncc(C(F)(F)F)cc2Cl)CC1	i	i	i	i	i	i
COC(=O)c1cc(S(=O)(=O)Nc2ccc(C)cn2)c[nH]1	i	i	27	i	i	i
NC(=O)C1CC(=O)N(c2ccc(OCc3ccc(Cl)c(Cl)c3)cc2)C1 (stereo unspecified)	i	i	28	i	i	i
COc1ccc(CCn2c(=O)[nH]c3cc(C(=O)NCCCN4CCOCC4)ccc3c2=O)cc1OC	i	i	i	i	i	i
O=C(NCc1ccco1)c1cccc2c1C(=O)c1ccc(N3CCCC3)cc1S2(=O)=O	i	i	i	40.1	i	i
Cc1cccc(C)c1NC(=O)[C@@]1(CC(=O)O)CC(/C=C/c2ccccc2)=NO1	i	i	i	i	14.0	i
COc1ccc(-c2cc(C(=O)NCC3CCCCC3)[nH]n2)c(C)c1	i	i	i	i	i	i
CCOC(=O)C1CCN(CC(=O)Nc2cc(S(=O)(=O)N3CCOCC3)ccc2C)CC1	i	19	i	i	i	i
Nc1sc2c([n+]1CCCS(=O)(=O)[O-])CCCC2	i	i	i	i	i	i
CCOC(=O)[C@H]1[C@H]2COc3ccc(Br)cc3[C@@H]2N2C(=O)c3cc(F)c(F)cc3NC(=O)[C@@]12C	i	i	i	i	i	i
CN1CCN(CCC(=O)N2c3ccccc3Sc3ccc(Cl)cc32)CC1	i	i	i	i	i	i
Cc1cccc(N(CC(=O)NC2CCCCC2)C(=O)c2csnn2)c1	i	i	i	i	i	i
Cc1cccc(CSC(Nc2ccc(F)cc2)=C(C#N)C#N)c1	i	i	30	i	i	i
